Only some compounds are listed: those with a hit (about 2.4% of all), similar ones and a draw of the others.
IMP-1 inh: inhibitors of Pseudomonas aeruginosa IMP-1 metallo-beta-lactamase; purified IMP-1, nitrocefin hydrolysis, epi-absorbance fluorescence; inhibition, % at 5.6 µM; 290,000 tested, 0.45% active; AID 1556;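 active = inhibition above the mean plus 3 SD of all compounds in the same screening run, cut at about 4.5% in these data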
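System: Purified recombinant IMP-1 metallo-beta-lactamase enzyme | Measured by: Fluorescence quenching readout, ex 480/em 530 nm | Replication: Singlicate | Incubation: 15 min preincubation plus 25 min reaction at 25 °C | Evaluation: Percent inhibition from optical density relative to buffer-blank wells | Benchmarks: DMSO with and without IMP-1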
sPLA2-III inh: Blocks human group III sPLA2 activity | QFRET BODIPY PC-A2 liposome hydrolysis, fluorescence | 370,000 tested, 0.56% active | inhibition, % at 12.2 µM;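 active = inhibition above mean plus 3 SD of compounds lying within the high and low control bounds, cut at about 19% in these data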
Target sequence (Q9NZ20 whole entry, looked up): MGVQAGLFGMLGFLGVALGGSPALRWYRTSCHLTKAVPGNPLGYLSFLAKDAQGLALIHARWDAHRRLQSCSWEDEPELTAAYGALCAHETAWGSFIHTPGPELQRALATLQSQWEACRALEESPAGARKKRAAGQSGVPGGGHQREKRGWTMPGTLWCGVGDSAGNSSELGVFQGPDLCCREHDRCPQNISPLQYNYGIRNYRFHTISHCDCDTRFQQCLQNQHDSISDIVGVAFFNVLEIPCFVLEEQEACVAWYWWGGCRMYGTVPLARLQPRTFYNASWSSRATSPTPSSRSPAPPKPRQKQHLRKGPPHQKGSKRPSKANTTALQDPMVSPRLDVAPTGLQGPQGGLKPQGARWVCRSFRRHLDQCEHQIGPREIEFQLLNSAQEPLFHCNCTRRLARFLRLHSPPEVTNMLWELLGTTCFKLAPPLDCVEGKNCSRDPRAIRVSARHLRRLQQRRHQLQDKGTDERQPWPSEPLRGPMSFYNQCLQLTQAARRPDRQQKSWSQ
VIM-2 inhibitor: blocks Pseudomonas aeruginosa VIM-2 metallo-beta-lactamase; purified VIM-2, nitrocefin hydrolysis, epi-absorbance fluorescence; inhibition, % at 5.6 µM; 290,000 tested, 0.89% active; AID 1527;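 active = inhibition above the mean of all tested compounds plus 3 SD, cutoff set per screening run, cut at about 7.5% in these data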;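 also: red hydrolysis product quenches plate fluorescence so inhibitors raise well fluorescence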
PfM18AAP inh-1: PfM18AAP enzyme inhibition; recombinant PfM18AAP, H-Glu-NHMec fluorogenic cleavage; inhibition, % at 7.35 µM; 290,000 tested, 1.2% active; AID 1822;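 active = inhibition above the campaign mean inhibition over all tested compounds plus 3 SD, cut at about 28% in these data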
PfM18AAP inh-2: confirmation of Plasmodium falciparum M18 aspartyl aminopeptidase inhibitors. shares compounds with PfM18AAP inh-1. 2,400 tested, 28% active. AID 2170. inhibition, % at 7.35 µM. recombinant PfM18AAP, H-Glu-NHMec fluorogenic cleavage;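 active = mean inhibition over replicate wells above the hit cutoff set for the earlier primary screen, cut at about 29% in these data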
CTSL1 confirm: counter-screen for PFM18AAP inhibitors: confirmation of human cathepsin L inhibitors | inhibition, % at 5.96 µM | shares compounds with PfM18AAP inh-1 | 2,400 tested, under 10 active | AID 2178 | purified cathepsin L1, Z-Leu-Arg-MCA fluorescence;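 active = average inhibition across replicates above the hit cutoff set in the earlier primary screen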
Each line names hits and unclear results; the compound was inactive in the other large screens (follow-up assays come after a bar, where shown); ! = not active in a repeat.

CC(=O)Nc1ccccc1NC(=O)C/C(C)=N/NC(=O)c1ccccn1	PfM18AAP inh-1 40.6 | PfM18AAP inh-2 inactive | CTSL1 confirm inactive
CC(=O)Nc1cc(-c2ccccc2)ccc1O	none
Cc1cc(C)nc(SC/C=C/c2ccccc2)n1	PfM18AAP inh-1 34.2 | PfM18AAP inh-2 inactive | CTSL1 confirm inactive
Cc1ccc(NC(=O)Cn2sc3nc(C)cc(C)c3c2=O)c(Cl)c1	PfM18AAP inh-1 67.0 | PfM18AAP inh-2 45.4 | CTSL1 confirm inactive
O=C(CSc1n[nH]c(-c2ccccc2)n1)c1ccc(O)c(O)c1	PfM18AAP inh-1 59.7 | PfM18AAP inh-2 36.1 | CTSL1 confirm inactive
CC(/C=N/n1cnnc1)=C\c1ccco1	PfM18AAP inh-1 55.1 | PfM18AAP inh-2 inactive | CTSL1 confirm inactive
Cc1cc(SCC(=O)c2ccc(O)c(O)c2)nc2ccccc12	PfM18AAP inh-1 46.3 | PfM18AAP inh-2 inactive | CTSL1 confirm inactive
Cc1cc(NS(=O)(=O)c2ccc(NC(=O)c3ccccc3F)cc2)no1	none (no result: IMP-1 inh, VIM-2 inhibitor, PfM18AAP inh-1)
CC(C)(C)N1Cc2nnn(Cc3ccccc3)c2-c2ccccc2S1(=O)=O	none (no result: IMP-1 inh, VIM-2 inhibitor, PfM18AAP inh-1)
S=c1nc(C23CC4CC(CC(C4)C2)C3)[nH][nH]1	PfM18AAP inh-1 35.5 | PfM18AAP inh-2 inactive | CTSL1 confirm inactive
CC1(c2nnnn2-c2ccc3c(c2)OCCO3)CCC(=O)N1CCc1c[nH]c2ccccc12 (centres undefined)	none (no result: IMP-1 inh, VIM-2 inhibitor, PfM18AAP inh-1)
O=S1(=O)N=C(N2CCOCC2)c2ccccc21	none
NC(=O)SC/C(=N\S(=O)(=O)c1ccccc1)Nc1ccccc1	none
Cc1ccc2c(c1)-c1c(cnn1CC(=O)NCCc1ccc(O)cc1)CO2	none (no result: IMP-1 inh, VIM-2 inhibitor, PfM18AAP inh-1)
Cn1c(O)c(/C=N/NC(=O)c2cc3ccccc3cc2O)c2ccccc21	PfM18AAP inh-1 32.0 | PfM18AAP inh-2 inactive | CTSL1 confirm inactive
COc1ccccc1CNC(=O)NC1CCN(CC(=O)Nc2ccc3c(c2)OCCO3)CC1	none (no result: IMP-1 inh, VIM-2 inhibitor, PfM18AAP inh-1)
Cc1ccc(N=C(NO)c2nonc2N)c(C)c1	PfM18AAP inh-1 33.8 | PfM18AAP inh-2 inactive | CTSL1 confirm inactive
O=C(c1cc2ccccc2o1)N1CCN=C1SCc1cccc(F)c1	none
Cc1cc(C)c2c(=O)n(CC(=O)Nc3ccc(Cl)cc3)sc2n1	PfM18AAP inh-1 56.9 | PfM18AAP inh-2 46.8 | CTSL1 confirm inactive
O=C1NCCCC2c3c(cc(Br)c(O)c3Br)OC12N1CCCCC1 (centres undefined)	PfM18AAP inh-1 51.0 | PfM18AAP inh-2 inactive | CTSL1 confirm inactive
C=CCN(CC=C)C(=O)COC(=O)c1ccc(Sc2ncn[nH]2)c([N+](=O)[O-])c1	PfM18AAP inh-1 84.1 | PfM18AAP inh-2 80.5 | CTSL1 confirm inactive
O=C(Cc1cccs1)NNC(=S)NC(=O)c1ccco1	PfM18AAP inh-1 33.5 | PfM18AAP inh-2 inactive | CTSL1 confirm inactive
COc1ccccc1-c1nc(C#N)c(N2CCN(C(=O)c3ccco3)CC2)o1	none
COC(=O)C1CN(Cc2ccc(OC)cc2)CCS(=O)(=O)N1Cc1cn(Cc2ccc(Cl)cc2)nn1 (centres undefined)	none (no result: IMP-1 inh, VIM-2 inhibitor, PfM18AAP inh-1)
COc1ccccc1NC1=C(Cl)C(=O)N(c2ccccc2)C1=O	none
CCOc1ccc(NC(=O)Cn2sc3nc(C)cc(C)c3c2=O)cc1	PfM18AAP inh-1 56.0 (no result: sPLA2-III inh) | PfM18AAP inh-2 36.2 | CTSL1 confirm inactive
O=c1[nH]nc(CNc2ccc(O)cc2)c2ccccc12	PfM18AAP inh-1 35.0 | PfM18AAP inh-2 inactive | CTSL1 confirm inactive
Cc1cccc(N(CC(=O)Nc2ccc(F)cc2)S(C)(=O)=O)c1	none
CCN1C(=O)c2cccc3c(S(=O)(=O)NCc4ccccc4)ccc1c23	none (no result: IMP-1 inh, VIM-2 inhibitor, PfM18AAP inh-1)
O=C(N/N=C/c1ccc(N2CCOCC2)s1)c1ccccc1Br	PfM18AAP inh-1 41.1 | PfM18AAP inh-2 inactive | CTSL1 confirm inactive
CCOC(=O)NNc1ccc(C(F)(F)F)cn1	PfM18AAP inh-1 55.7 | PfM18AAP inh-2 35.3 | CTSL1 confirm inactive
O=C1c2ccc([N+](=O)[O-])cc2S(=O)(=O)N1Cc1ccccc1	none
C[C@H](O)[C@@H]1C(=O)N2CCc3c([nH]c4ccccc34)[C@@H]2C[C@@H]1N(C)C(=O)Nc1ccc(Br)cc1	none (no result: IMP-1 inh, VIM-2 inhibitor, PfM18AAP inh-1)
Cc1cc(C)c(S(=O)(=O)Nc2ncn[nH]2)cc1C	PfM18AAP inh-1 41.7 | PfM18AAP inh-2 inactive | CTSL1 confirm inactive
Cc1ccc2c(c1)-c1c(cnn1CC(=O)NCCc1cccc(F)c1)CO2	none (no result: IMP-1 inh, VIM-2 inhibitor, PfM18AAP inh-1)
CCOC(=O)NC(=O)COC(=O)c1ccc(Sc2ncn[nH]2)c([N+](=O)[O-])c1	PfM18AAP inh-1 88.7 | PfM18AAP inh-2 91.1 | CTSL1 confirm inactive
COc1ccc(C(CCN2CCOCC2)c2c(O)cc(OC)cc2OC)cc1 (centres undefined)	none (no result: IMP-1 inh, VIM-2 inhibitor, PfM18AAP inh-1)
c1ccc(-c2ccc(C3=Nn4c(nnc4-c4ccncc4)SC3)cc2)cc1	none (no result: IMP-1 inh, VIM-2 inhibitor, PfM18AAP inh-1)
Nc1cc(-c2ccccc2)ccc1O	PfM18AAP inh-1 35.1! | PfM18AAP inh-2 inactive | CTSL1 confirm inactive
O=S(=O)(Nc1ncn[nH]1)c1ccc2ccccc2c1	PfM18AAP inh-1 51.1 | PfM18AAP inh-2 41.2 | CTSL1 confirm inactive
CC(/C=N/n1c(-c2cc(C)[nH]n2)n[nH]c1=S)=C\c1ccco1	PfM18AAP inh-1 35.5 | PfM18AAP inh-2 inactive | CTSL1 confirm inactive
CCOc1cc(C(C(=O)NCC2CCCO2)N(C(=O)Cn2nnc3ccccc32)c2ccc(NC(C)=O)cc2)ccc1O (centres undefined)	none
O=C(Cn1cc(COC(=O)c2c3ccccc3cc3ccccc23)nn1)c1ccc(O)cc1	none (no result: IMP-1 inh, VIM-2 inhibitor, PfM18AAP inh-1)
CC(C)N1CCC(C)(C(=O)Nc2cc(-c3ccccc3)nn2C)C1 (centres undefined)	none (no result: IMP-1 inh, VIM-2 inhibitor, PfM18AAP inh-1)
O=C(Nc1cccc(Cl)c1)c1ccc2sc([C@H]3C[C@H](O)[C@@H](CO)O3)nc2c1	none (no result: IMP-1 inh, VIM-2 inhibitor, PfM18AAP inh-1)
